An excerpt weighted towards active compounds, which were near 3.5% of everything screened.
MrgX1 agonist – activates human MrgX1 receptor signaling; AID 588627; B-score at 10 µM; actives 0.44% (n = 310,000); MrgX1-HEK293 cells, Fluo-4 calcium fluorescence, agonist mode; active compounds read high;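 active = calcium response B-score plate-corrected fluorescence ratio at least 3 library SD, with starting fluorescence B-score inside 5 SD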
Target sequence (Q96LB2 whole entry, looked up): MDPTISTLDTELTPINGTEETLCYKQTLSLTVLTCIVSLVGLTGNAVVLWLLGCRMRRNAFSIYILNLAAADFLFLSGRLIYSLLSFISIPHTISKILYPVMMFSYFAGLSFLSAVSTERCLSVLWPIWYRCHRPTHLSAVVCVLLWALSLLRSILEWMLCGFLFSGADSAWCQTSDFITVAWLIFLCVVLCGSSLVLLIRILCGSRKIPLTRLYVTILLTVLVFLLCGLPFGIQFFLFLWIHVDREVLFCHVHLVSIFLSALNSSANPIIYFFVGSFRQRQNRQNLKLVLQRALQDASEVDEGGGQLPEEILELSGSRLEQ
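Test system: HEK293 cells stably expressing human MrgX1 receptor; amount: 15,000 cells per well; doses: compound delivered in addition one of three; times: overnight plating before 1 h dye loading; detection: Fluo-4 NW calcium-flux fluorescence, kinetic read; read-out basis: B-scored fluorescence response ratio; controls: positive and negative controls per plate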
MrgX1 antag – human MrgX1 receptor antagonism, primary screen; MRGX1-HEK293 calcium flux, Fluo-4, BAM8-22 antagonism; active compounds read low; B-score at 10 µM; actives 1.3% (n = 310,000);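 active = calcium-response B-score plate-corrected more than 3 library SD below zero, starting fluorescence within 5 deviations, no agonist response on first addition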;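 note: peak minus trough fluorescence over baseline after final BAM8-22 challenge near maximal dose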
RGS4 block – inhibitors of human RGS4 | P49798 | HEK293 M3R/RGS4 inducible, Fluo-4 calcium flux; active compounds read high; triggered by carbachol at its EC20 | B-score at 10 µM | actives 0.45% (n = 310,000) | AID 463165;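 active = B-score, a plate-corrected calcium signal, over three deviations above library mean, with baseline fluorescence within five deviations of library mean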;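 note: RGS4 expression induced by doxycycline in cells with stable M3 receptor; B-score is computed from the integrated fluorescence ratio over baseline after carbachol; higher B-score means a larger calcium signal and so more RGS4 inhibition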
Target sequence (P49798 whole entry, looked up): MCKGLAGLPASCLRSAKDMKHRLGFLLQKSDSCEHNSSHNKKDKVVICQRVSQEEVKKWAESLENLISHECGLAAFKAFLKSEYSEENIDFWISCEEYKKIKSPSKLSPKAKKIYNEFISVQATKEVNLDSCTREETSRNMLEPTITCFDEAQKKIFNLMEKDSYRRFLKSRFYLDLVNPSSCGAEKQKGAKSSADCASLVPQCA
RGS4 act – RGS4 potentiation or activation; HEK293 M3R/inducible RGS4, carbachol calcium flux Fluo4; active compounds read low; actives 0.92% (n = 310,000); B-score at 10 µM;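 active = B-score of the integrated calcium signal more than 4 SD below the library mean, with starting fluorescence not abnormally high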;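 note: negative B-score means reduced calcium response which marks RGS4 activation or potentiation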
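Also added: carbachol at ECmax as muscarinic agonist stimulus; Assay system: HEK293 cells with stable M3R and inducible RGS4; Timing: overnight RGS4 induction, 30 min dye load 37 °C, 20 min compound RT; Measured by: Fluo4-AM (2 µM) calcium-flux fluorescence, kinetic read.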
MrgX1 PAM – human MrgX1 positive allosteric modulation, primary screen. Q96LB2. actives 0.63% (n = 310,000). B-score at 10 µM. MrgX1-HEK293, Fluo-4 calcium flux, FDSS; active compounds read high;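 active = plate-corrected calcium response at least 3 library SD above typical, normal starting fluorescence, not activating the receptor alone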;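 note: compound read alongside a low EC10 to EC30 dose of BAM8-22 agonist; peak minus trough fluorescence over baseline measured at the second addition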
MrgX1 antag conf – reconfirmed antagonist of human MrgX1 receptor signaling; MrgX1-HEK293, BAM8-22 calcium flux, Fluo-4; active compounds read low; remaining BAM8-22 calcium response % of control (active compounds read low), % at 10 µM; shares compounds with MrgX1 antag; actives 19% (n = 2,300);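 active = remaining agonist calcium response no higher than 100% minus 3 SD of agonist-only control wells, with starting fluorescence near control levels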;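 note: agonist BAM8-22 given at a near maximal EC90 to ECmax level; peak minus minimum fluorescence divided by baseline after agonist addition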
HEK293 Ca flux – MrgX1 antagonist counter-screen hit in parental HEK293 cells; shares compounds with MrgX1 antag; Fluo-4 calcium fluorescence, FDSS; fluorescence ratio F(max-min)/F0 at 10 µM; actives 2% (n = 4,000);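 active = duplicate-averaged calcium fluorescence ratio at least three times the standard deviation of buffer wells, a nonspecific response in parental cells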
HEK293 Ca counter – activity in parental HEK293 cells without MrgX1; shares compounds with MrgX1 antag; parental HEK293 calcium flux, Fluo-4 fluorescence ratio; active compounds read high; fluorescence ratio F(max-min)/F0 at 10 µM; actives 0.4% (n = 4,000); AID 624114;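 active = calcium fluorescence ratio, averaged over duplicates, at least 3 SD of the buffer-well ratio, meaning a nonspecific response in receptor-free cells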;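 note: untransfected parental HEK293 lacking MrgX1 used as counterscreen for MrgX1 allosteric activators; fluorescence change taken during the second addition on a kinetic imager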
HEK293 Ca cntr2 – MrgX1 activator counter-screen hit in parental HEK293 cells; shares compounds with MrgX1 antag; Fluo-4 calcium fluorescence (FDSS); active compounds read high; fluorescence ratio F(max-min)/F0 at 10 µM; actives 8.7% (n = 4,000);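 active = calcium fluorescence ratio at least three times the spread of buffer wells, meaning a non-specific response in parental cells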
Numbers stand for hits.

What do the screens show for `O=C(NCCc1ccccc1)C1CCN(C(=O)NCc2ccccc2)CC1`?
MrgX1 agonist: inactive; MrgX1 antag: -11.3; RGS4 block: inactive; RGS4 act: inactive; MrgX1 PAM: inactive; MrgX1 antag conf: inactive; HEK293 Ca flux: inactive; HEK293 Ca counter: inactive; HEK293 Ca cntr2: inactive

What do the screens show for `CCOC(=O)c1cccc(S(=O)(=O)N2CCCC2)c1`?
MrgX1 agonist: inactive; MrgX1 antag: inactive; RGS4 block: inactive; RGS4 act: inactive; MrgX1 PAM: inactive

Results for Oc1c(/C=N/c2ccccn2)sc2ccccc12 ?
MrgX1 agonist: inactive; MrgX1 antag: -6.7; RGS4 block: inactive; RGS4 act: inactive; MrgX1 PAM: inactive; MrgX1 antag conf: 69%; HEK293 Ca flux: inactive; HEK293 Ca counter: inactive; HEK293 Ca cntr2: inactive

Results for CCc1ccccc1NC(=O)CSc1nnc(-c2ccco2)n1N ?
MrgX1 agonist: inactive; MrgX1 antag: -6.7; RGS4 block: inactive; RGS4 act: inactive; MrgX1 PAM: inactive; MrgX1 antag conf: inactive; HEK293 Ca flux: inactive; HEK293 Ca counter: inactive; HEK293 Ca cntr2: inactive

What do the screens show for `CCc1ccc(NC(=O)c2cnc(N3CCN(c4ccccn4)CC3)c3ccccc23)cc1`?
MrgX1 agonist: inactive; MrgX1 antag: -7.1; RGS4 block: inactive; RGS4 act: -7.2; MrgX1 PAM: inactive; MrgX1 antag conf: 60%; HEK293 Ca flux: inactive; HEK293 Ca counter: inactive; HEK293 Ca cntr2: inactive

What do the screens show for `Fc1ccc(CN2CCSCC2)cc1F`?
MrgX1 agonist: inactive; MrgX1 antag: -4.5; RGS4 block: inactive; RGS4 act: inactive; MrgX1 PAM: inactive; MrgX1 antag conf: inactive; HEK293 Ca flux: inactive; HEK293 Ca counter: inactive; HEK293 Ca cntr2: inactive

What do the screens show for `CN(C)/C=N/c1nc(-c2ccc3c(c2)OCO3)cs1`?
MrgX1 agonist: inactive; MrgX1 antag: -6.43; RGS4 block: inactive; RGS4 act: inactive; MrgX1 PAM: inactive; MrgX1 antag conf: inactive; HEK293 Ca flux: inactive; HEK293 Ca counter: inactive; HEK293 Ca cntr2: inactive

What do the screens show for `O=C(NCCC1CCCCN1S(=O)(=O)c1ccc(F)cc1)C(=O)NCC1CCCO1` (stereo not given)?
MrgX1 agonist: inactive; MrgX1 antag: -6; RGS4 block: inactive; RGS4 act: inactive; MrgX1 PAM: inactive; MrgX1 antag conf: inactive; HEK293 Ca flux: inactive; HEK293 Ca counter: inactive; HEK293 Ca cntr2: inactive

What do the screens show for `CCOC(=O)c1nn(-c2sc(C(=O)OC)c(C)c2C(=O)OC)cc1O`?
MrgX1 agonist: inactive; MrgX1 antag: -6.8; RGS4 block: inactive; RGS4 act: inactive; MrgX1 PAM: inactive; MrgX1 antag conf: 62%; HEK293 Ca flux: inactive; HEK293 Ca counter: inactive; HEK293 Ca cntr2: inactive

What do the screens show for `Cc1ccc(C(=O)NCCc2nnc3ccc(SCC(=O)Nc4c(C)cc(C)cc4C)nn23)cc1`?
MrgX1 agonist: inactive; MrgX1 antag: -5.7; RGS4 block: inactive; RGS4 act: inactive; MrgX1 PAM: inactive; MrgX1 antag conf: inactive; HEK293 Ca flux: inactive; HEK293 Ca counter: inactive; HEK293 Ca cntr2: inactive

What do the screens show for `CN1/C(=C\C=C(/C#N)C(=O)Nc2ccc(Cl)cc2)C(C)(C)c2ccccc21`?
MrgX1 agonist: inactive; MrgX1 antag: inactive; RGS4 block: inactive; RGS4 act: inactive; MrgX1 PAM: inactive

What do the screens show for `CN1CCN(CC#CCC(O)(c2ccccc2)c2ccccc2)CC1`?
MrgX1 agonist: inactive; MrgX1 antag: inactive; RGS4 block: inactive; RGS4 act: inactive; MrgX1 PAM: inactive

How did Cc1ccc(NC(=O)c2ccc3ncsc3c2)cc1S(=O)(=O)N(C)C do in these assays?
MrgX1 agonist: inactive; MrgX1 antag: -5.4; RGS4 block: inactive; RGS4 act: inactive; MrgX1 PAM: inactive; MrgX1 antag conf: inactive; HEK293 Ca flux: inactive; HEK293 Ca counter: inactive; HEK293 Ca cntr2: inactive

Results for Cc1cc(Br)ccc1OCC(=O)NC1CCCC1 ?
MrgX1 agonist: inactive; MrgX1 antag: inactive; RGS4 block: inactive; RGS4 act: inactive; MrgX1 PAM: inactive

How did COc1cccc(CN(C)C(=O)/C=C/c2ccc(S(=O)(=O)N3CCCCCC3)cc2)c1 do in these assays?
MrgX1 agonist: inactive; MrgX1 antag: inactive; RGS4 block: inactive; RGS4 act: inactive; MrgX1 PAM: inactive

How did S=c1nc(NCc2cccc(Cl)c2)c2ccccc2[nH]1 do in these assays?
MrgX1 agonist: inactive; MrgX1 antag: inactive; RGS4 block: inactive; RGS4 act: inactive; MrgX1 PAM: inactive

What do the screens show for `CCCCCNC(=O)C1CC=CCC1C(=O)O` (stereo not given)?
MrgX1 agonist: inactive; MrgX1 antag: inactive; RGS4 block: inactive; RGS4 act: inactive; MrgX1 PAM: inactive

How did CSCCC(NC(=O)COc1ccccc1)C(=O)OCc1ccc([N+](=O)[O-])cc1 (stereo not given) do in these assays?
MrgX1 agonist: inactive; MrgX1 antag: inactive; RGS4 block: inactive; RGS4 act: inactive; MrgX1 PAM: inactive

Results for CN(c1cccc(NC(=O)c2ccc(Cl)c(S(=O)(=O)N3CCOCC3)c2)c1)S(C)(=O)=O ?
MrgX1 agonist: inactive; MrgX1 antag: inactive; RGS4 block: inactive; RGS4 act: inactive; MrgX1 PAM: inactive

Results for CCOc1ccc(C2C(C#N)=C(C)NC3=C2C(=O)c2ccccc23)cc1 (stereo not given) ?
MrgX1 agonist: inactive; MrgX1 antag: inactive; RGS4 block: inactive; RGS4 act: inactive; MrgX1 PAM: inactive

What do the screens show for `CCOC(=O)C(NC(=O)c1ccccc1)=C(C)C`?
MrgX1 agonist: inactive; MrgX1 antag: -8.9; RGS4 block: inactive; RGS4 act: inactive; MrgX1 PAM: inactive; MrgX1 antag conf: inactive; HEK293 Ca flux: inactive; HEK293 Ca counter: inactive; HEK293 Ca cntr2: inactive

Results for COc1ccc(C(=O)N/N=C2/SCC(=O)N2Cc2ccc3c(c2)OCO3)cc1OC ?
MrgX1 agonist: inactive; MrgX1 antag: inactive; RGS4 block: inactive; RGS4 act: inactive; MrgX1 PAM: inactive

What do the screens show for `COc1cc2cc3c(N)c(C(=O)Nc4sc(C)c(C)c4C#N)sc3nc2cc1OC`?
MrgX1 agonist: inactive; MrgX1 antag: -6.2; RGS4 block: inactive; RGS4 act: inactive; MrgX1 PAM: inactive; MrgX1 antag conf: 74%; HEK293 Ca flux: inactive; HEK293 Ca counter: inactive; HEK293 Ca cntr2: inactive

What do the screens show for `CCOC(=O)C1=C(C)NC(=S)NC1c1ccc(-c2ccc(Cl)cc2)o1` (stereo not given)?
MrgX1 agonist: inactive; MrgX1 antag: -4.8; RGS4 block: inactive; RGS4 act: inactive; MrgX1 PAM: inactive; MrgX1 antag conf: inactive; HEK293 Ca flux: inactive; HEK293 Ca counter: inactive; HEK293 Ca cntr2: inactive

Screening results as filed in PubChem BioAssay.
